In brackets after ≈: the same amount, converted by molar mass.
What was measured:
Cavia porcellus [1] = species: Cavia porcellus; assay: Inhibition of histamine stimulated chronotropic response in isolated guinea pig right atrium (1*10e-6 g/mL); type: functional, Cardiac atrium
How it was run: (§1)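 Guinea pig right atrial strip, under 0.3-0.6 g initial tension in Tyrode solution at 30 °C, gassed with 95% O₂-5% CO₂; beating rate recorded by transducer. Histamine hydrochloride (1 × 10^-6 g/mL) raised rate. Test compound (1 × 10^-6 g/mL) was added 30 min after histamine washout. Percent inhibition compares histamine-induced rate increases before and 30 min after dosing.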

Rattus norvegicus [2] = assay: Inhibition of histamine stimulated gastric acid secretion in lumen perfused stomach of anesthetized rats (1 mg/kg iv); type: functional
How it was run: (§2)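 Male Sprague-Dawley rats (~250 g), fasted 24 h, anesthetized with urethane 1.25 g/kg ip. The opened stomach was lumen-perfused with saline, and the perfusate was titrated with 25 mM NaOH by autotitrator. Inhibition of histamine-stimulated acid output was measured after 1 mg/kg iv dosing; n = 2.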

Helicobacter pylori [3] = assay: The lowest drug concentration that inhibited macroscopic colonial growth against Helicobacter pylori; value ranges from 0.39-0.78; type: functional
How it was run: (§3)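 Agar dilution. Strains were precultured 3 days at 37 °C on Brucella agar with 3% horse serum and 2% starch, then suspended in buffered saline to McFarland No. 1. A 10²-fold dilution was spotted by multipoint replicator onto Brucella agar with 7% lysed horse blood carrying serial 2-fold drug dilutions. Plates were incubated 3 days at 37 °C under 10% CO₂. MIC is the lowest concentration preventing macroscopic colonial growth. Mean and range come from 10 strains: 8001, 8003, 8004, 8007, 8008, 8009, 8011, 9005, FP1530 and FP1532.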

Helicobacter pylori [4] = assay: The lowest drug concentration that inhibited macroscopic colonial growth against Helicobacter pylori.; type: functional; how it was run: as §3
Helicobacter pylori [5] = assay: The lowest drug concentration that inhibited macroscopic colonial growth against Helicobacter pylori;value ranges from 6.25-50; type: functional; how it was run: as §3
Helicobacter pylori [6] = assay: microbe, parasite or virus in culture
Helicobacter pylori [7] = assay: The lowest drug concentration that inhibited macroscopic colonial growth against Helicobacter pylori; value ranges from 0.39-1.56; type: functional; how it was run: as §3
Helicobacter pylori [8] = assay: The lowest drug concentration that inhibited macroscopic colonial growth against Helicobacter pylori; Value ranges from 6.25-50; type: functional; how it was run: as §3
Bacteroides fragilis = assay: Antimicrobial activity was measured against B. fragilis; range is between (0.2-12.5).; type: functional
Campylobacter jejuni = assay: Antimicrobial activity was measured against Campylobacter jejuni organism; range is between ( 0.39-6.25).; type: functional
Clostridium perfringens = assay: Antimicrobial activity was measured against Clostridium perfringens organism; range is between (0.025-0.05); type: functional
Clostridioides difficile = assay: Antimicrobial activity was measured against Clostridium difficile organism; range is between (0.1-0.78); type: functional
Neisseria gonorrhoeae = assay: Antimicrobial activity was measured against Neisseria gonorrhoeae organism; range is between (0.39-100).; type: functional
Neisseria meningitidis = assay: Antimicrobial activity was measured against Neisseria meningitidis organism; range is between (0.05-0.1).; type: functional
Helicobacter pylori [9] = assay: The lowest drug concentration that inhibited macroscopic colonial growth against Helicobacter pylori; value range is between 0.0063-0.1; type: functional; how it was run: as §3
Helicobacter pylori [10] = assay: The lowest drug concentration that inhibited macroscopic colonial growth against Helicobacter pylori; value ranges from 3.13-50; type: functional; how it was run: as §3
Helicobacter pylori [11] = assay: The lowest drug concentration that inhibited macroscopic colonial growth against Helicobacter pylori; Value ranges from 25-100; type: functional; how it was run: as §3
Helicobacter pylori [12] = assay: The lowest drug concentration that inhibited macroscopic colonial growth against Helicobacter pylori; value ranges from 0.0125-0.1; type: functional; how it was run: as §3
Helicobacter pylori [13] = assay: The lowest drug concentration that inhibited macroscopic colonial growth against Helicobacter pylori; value ranges from 0.2-0.78; type: functional; how it was run: as §3
Cavia porcellus [14] = species: Cavia porcellus; assay: Inhibition of histamine stimulated chronotropic response in isolated guinea pig right atrium (1x 10e-6 g/mL); type: functional, Cardiac atrium; how it was run: as §1
Rattus norvegicus [15] = assay: Inhibition of histamine stimulated gastric acid secretion in lumen perfused stomach of anesthetized rat (1 mg/kg iv); type: functional; how it was run: as §2
Helicobacter pylori [16] = assay: The lowest drug concentration that inhibited macroscopic colonial growth against Helicobacter pylori; value ranges from 12.5-50; type: functional; how it was run: as §3

CC(=O)NCc1cccc(-c2csc(NC(=N)NCCc3ccccn3)n2)c1
Inhibition (Cavia porcellus [1]): 39% | Inhibition (Rattus norvegicus [2]): 14% | MIC (Helicobacter pylori [3]): 0.49 µg/mL (≈ 1.24 µM)

CC(=O)Nc1ccc2c(c1)-c1nc(N=C(N)N)sc1CS2
MIC (Helicobacter pylori [4]): > 100 µg/mL

CC(=O)NCc1cccc(-c2csc(NC(=N)NCCc3c[nH]cn3)n2)c1
MIC (Helicobacter pylori [5]): 27 µg/mL (≈ 70.4 µM)

CN/C(=N\CCSCc1nc[nH]c1C)NC#N [CIMETIDINE]
MIC (Helicobacter pylori [6]): 1130 µg/mL (≈ 4480 µM) | Inhibition (Cavia porcellus [1]): 43% | Inhibition (Rattus norvegicus [2]): 53%

CC(=O)NCc1cccc(-c2csc(N=C(N)N)n2)c1
MIC (Helicobacter pylori [4]): 16.5 µg/mL (≈ 57 µM)

CC/N=C(\N)Nc1nc(-c2cccc(CNC(C)=O)c2)cs1
MIC (Helicobacter pylori [4]): 3.6 µg/mL (≈ 11.3 µM)

C/N=C(\N)Nc1nc(-c2cccc(CNC(C)=O)c2)cs1
MIC (Helicobacter pylori [4]): 14.4 µg/mL (≈ 47.5 µM)

COCCC/N=C(\N)Nc1nc(-c2cccc(CNC(C)=O)c2)cs1
MIC (Helicobacter pylori [7]): 0.96 µg/mL (≈ 2.66 µM) | Inhibition (Cavia porcellus [1]): 54% | Inhibition (Rattus norvegicus [2]): 87%

CCCC/N=C(\N)Nc1nc2c(s1)CSc1ccc(CNC(C)=O)cc1-2
MIC (Helicobacter pylori [8]): 22 µg/mL (≈ 56.5 µM)

CC(=O)NCc1cccc2c1OCCc1sc(N=C(N)N)nc1-2
MIC (Helicobacter pylori [4]): > 100 µg/mL

CC1(C)S[C@@H]2[C@H](NC(=O)[C@H](N)c3ccc(O)cc3)C(=O)N2[C@H]1C(=O)O [AMOXICILLIN]
MIC (Bacteroides fragilis): 2.1 µg/mL (≈ 5.75 µM) | MIC (Campylobacter jejuni): 2.2 µg/mL (≈ 6.02 µM) | MIC (Clostridium perfringens): 0.027 µg/mL (≈ 0.0739 µM) | MIC (Clostridioides difficile): 0.28 µg/mL (≈ 0.766 µM) | MIC (Neisseria gonorrhoeae): 7.7 µg/mL (≈ 21.1 µM) | MIC (Neisseria meningitidis): 0.056 µg/mL (≈ 0.153 µM) | MIC (Helicobacter pylori [9]): 0.021 µg/mL (≈ 0.0575 µM)

CC(=O)NCc1cccc(-c2csc(NC(=N)NCCNC(=O)c3ccccc3)n2)c1
MIC (Helicobacter pylori [10]): 23 µg/mL (≈ 52.7 µM)

CC(=O)NCc1ccc2c(c1)-c1nc(N=C(N)N)sc1CO2
MIC (Helicobacter pylori [11]): 62 µg/mL (≈ 195 µM)

CC(=O)NCc1cccc(-c2csc(NC(=N)NCCc3ccccc3)n2)c1
Inhibition (Cavia porcellus [1]): 65% | Inhibition (Rattus norvegicus [2]): 59% | MIC (Helicobacter pylori [12]): 0.037 µg/mL (≈ 0.094 µM)

CC(=O)NCc1cccc(-c2csc(NC(=N)NCCCc3ccccc3)n2)c1
MIC (Helicobacter pylori [13]): 0.39 µg/mL (≈ 0.957 µM) | Inhibition (Cavia porcellus [14]): 35% | Inhibition (Rattus norvegicus [15]): 57%

COc1ccccc1CC/N=C(\N)Nc1nc2c(s1)CCOc1ccc(CNC(C)=O)cc1-2
MIC (Helicobacter pylori [8]): 18.9 µg/mL (≈ 40.6 µM)

CC(=O)Nc1ccc2c(c1)-c1nc(N=C(N)N)sc1CCO2
MIC (Helicobacter pylori [4]): > 100 µg/mL

CCO/N=C(\N)Nc1nc(-c2cccc(CNC(C)=O)c2)cs1
MIC (Helicobacter pylori [16]): 29 µg/mL (≈ 87 µM)
